Source: ChEMBL document CHEMBL4680181, “Identification of a 2,4-diaminopyrimidine scaffold targeting Trypanosoma brucei pteridine reductase 1 from the LIBRA compound library screening campaign” (Eur J Med Chem, 2020)
Active and inactive are the calls of the source. No cut-off for these calls is given here.

How the values were obtained:
[1] = Inhibition of Trypanosoma brucei PTR1 using H2B as substrate preincubated for 10 mins followed by NADPH addition and measured up to 50 mins relative to control
How it was run: (§1)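 Purified recombinant LmPTR1 or TbPTR1 in a coupled enzyme assay. Nine-point dose response from 0.5 to 100 μM. IC50, pIC50 and Hill slope from a 4-parameter logistic fit. Ki derived by the competitive model Ki = IC50/((S/Km)+1).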

[2] = molecular target: T1, Pteridine reductase 1 (Leishmania major, UniProt Q01782); experiment: Inhibition of Leishmania major PTR1 using H2B as substrate preincubated for 10 mins followed by NADPH addition and measured up to 50 mins relative to control; how it was run: as §1
T1 sequence (Q01782 whole entry): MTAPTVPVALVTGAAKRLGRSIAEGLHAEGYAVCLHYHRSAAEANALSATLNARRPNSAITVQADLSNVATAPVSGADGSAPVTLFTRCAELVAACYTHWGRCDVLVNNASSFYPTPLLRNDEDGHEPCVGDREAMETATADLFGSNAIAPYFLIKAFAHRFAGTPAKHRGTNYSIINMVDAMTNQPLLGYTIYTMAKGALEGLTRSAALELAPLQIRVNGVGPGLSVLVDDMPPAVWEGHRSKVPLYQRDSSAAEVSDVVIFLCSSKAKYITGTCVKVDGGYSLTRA

[3] = tested on: Trypanosoma brucei brucei; experiment: Antitrypanosomal activity against bloodstream form of trypanosoma brucei brucei 427 assessed as reduction in parasitic growth after 72 hrs by resazurin staining based fluorescence assay; assay type: functional, organism-based
How it was run: (§2)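 T. brucei bloodstream forms in a modified resazurin-based growth assay. EC50 (concentration inhibiting growth by 50%) obtained by nonlinear regression. Combination wells contained 4 μM MTX (methotrexate); single-agent MTX was run at 4 μM. Single-concentration tests used 10, 1 or 0.1 μM of test compound.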

[4] = tested on: Trypanosoma brucei brucei; experiment: Antitrypanosomal activity against bloodstream form of trypanosoma brucei brucei 427 assessed as inhibition of parasitic growth at 1 uM after 72 hrs in presence of MTX by resazurin staining based fluorescence assay relative to control; assay type: functional; settings: read-out: GI; how it was run: as §2
[5] = tested on: Trypanosoma brucei brucei; experiment: Antitrypanosomal activity against bloodstream form of trypanosoma brucei brucei 427 assessed as inhibition of parasitic growth at 10 uM after 72 hrs by resazurin staining based fluorescence assay relative to control; assay type: functional; how it was run: as §2
[6] = tested on: Trypanosoma brucei brucei; experiment: Antitrypanosomal activity against bloodstream form of trypanosoma brucei brucei 427 assessed as inhibition of parasitic growth at 1 uM after 72 hrs by resazurin staining based fluorescence assay relative to control; assay type: functional, organism-based; how it was run: as §2
[7] = tested on: Trypanosoma brucei brucei; experiment: Antitrypanosomal activity against bloodstream form of trypanosoma brucei brucei 427 assessed as potentiation index at 1 uM after 72 hrs in presence of MTX by resazurin staining based fluorescence assay; assay type: functional
How it was run: (§3)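 Synergy index taken as the activity of test compound plus 4 μM MTX, divided by the summed activities of test compound alone and 4 μM MTX alone. Resazurin-based assay on T. brucei bloodstream forms.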

[8] = Cytotoxicity against human A549 cells assessed as reduction in cell viability by Cell Titer-Glo assay; assay type: cell-based
How it was run: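 A549 cells from DSMZ, grown in DMEM with 10% v/v FCS, 100 μg/mL streptomycin and 100 U/mL penicillin G. Viability read by CellTiter-Glo luminescence of cellular ATP, which scales with cell number. GI50 reported.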

[9] = Cytotoxicity against human THP-1 cells assessed as reduction in cell viability by MTT assay; assay type: cell-based
[10] = tested on: Trypanosoma brucei; experiment: Inhibition of Trypanosoma brucei PTR1 at 50 uM using H2B as substrate preincubated for 10 mins followed by NADPH addition and measured up to 50 mins relative to control; settings: time min <=60
[11] = Selectivity ratio Ki for inhibition of inhibition of Leishmania major PTR1 to Ki for inhibition of Trypanosoma brucei PTR1
How it was run: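 Ki values for LmPTR1 and TbPTR1, each calculated from the coupled-assay IC50 with the competitive model Ki = IC50/((S/Km)+1).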

[12] = tested on: Trypanosoma brucei brucei; experiment: Antitrypanosomal activity against bloodstream form of trypanosoma brucei brucei 427 assessed as inhibition of parasitic growth at 10 uM after 72 hrs in presence of MTX by resazurin staining based fluorescence assay relative to control; assay type: functional; settings: for inhibition of growth at 10 µM: read-out: GI; how it was run: as §2
[13] = tested on: Trypanosoma brucei brucei; experiment: Antitrypanosomal activity against bloodstream form of trypanosoma brucei brucei 427 assessed as potentiation index at 10 uM after 72 hrs in presence of MTX by resazurin staining based fluorescence assay; assay type: functional; how it was run: as §3
[14] = molecular target: hERG (KCNH2) (Homo sapiens, UniProt Q12809); experiment: Inhibition of human ERG at 10 uM by fluorescence polarization assay relative to control
How it was run: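 hERG inhibition measured by fluorescence polarization (Predictor hERG assay), with compound at 10 μM.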

[15] = molecular target: CYP2D6 (Homo sapiens, UniProt P10635); experiment: Inhibition of CYP2D6 (unknown origin) at 10 uM by P450-Glo assay relative to control; assay type: ADME
How it was run: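 CYP2D6 inhibition measured in the P450-Glo luminescent platform, with compound at 10 μM.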

[16] = tested on: Trypanosoma brucei brucei; experiment: Antitrypanosomal activity against bloodstream form of trypanosoma brucei brucei 427 assessed as inhibition of parasitic growth at 0.1 uM after 72 hrs in presence of MTX by resazurin staining based fluorescence assay relative to control; assay type: functional; settings: read-out: GI; how it was run: as §2
[17] = tested on: Trypanosoma brucei brucei; experiment: Antitrypanosomal activity against bloodstream form of trypanosoma brucei brucei 427 assessed as inhibition of parasitic growth at 0.1 uM after 72 hrs by resazurin staining based fluorescence assay relative to control; assay type: functional, organism-based; how it was run: as §2
[18] = tested on: Trypanosoma brucei brucei; experiment: Antitrypanosomal activity against bloodstream form of trypanosoma brucei brucei 427 assessed as potentiation index at 0.1 uM after 72 hrs in presence of MTX by resazurin staining based fluorescence assay; assay type: functional; how it was run: as §3
[19] = tested on: Trypanosoma brucei brucei; experiment: Antitrypanosomal activity against bloodstream form of trypanosoma brucei brucei 427 assessed as inhibition of parasitic growth at 4 uM after 72 hrs in presence of MTX by resazurin staining based fluorescence assay relative to control; assay type: functional; settings: read-out: GI; how it was run: as §2
[20] = Trypanosoma brucei, 427, 72 h, read-out: IC50

hERG (KCNH2), sequence (Q12809 whole entry): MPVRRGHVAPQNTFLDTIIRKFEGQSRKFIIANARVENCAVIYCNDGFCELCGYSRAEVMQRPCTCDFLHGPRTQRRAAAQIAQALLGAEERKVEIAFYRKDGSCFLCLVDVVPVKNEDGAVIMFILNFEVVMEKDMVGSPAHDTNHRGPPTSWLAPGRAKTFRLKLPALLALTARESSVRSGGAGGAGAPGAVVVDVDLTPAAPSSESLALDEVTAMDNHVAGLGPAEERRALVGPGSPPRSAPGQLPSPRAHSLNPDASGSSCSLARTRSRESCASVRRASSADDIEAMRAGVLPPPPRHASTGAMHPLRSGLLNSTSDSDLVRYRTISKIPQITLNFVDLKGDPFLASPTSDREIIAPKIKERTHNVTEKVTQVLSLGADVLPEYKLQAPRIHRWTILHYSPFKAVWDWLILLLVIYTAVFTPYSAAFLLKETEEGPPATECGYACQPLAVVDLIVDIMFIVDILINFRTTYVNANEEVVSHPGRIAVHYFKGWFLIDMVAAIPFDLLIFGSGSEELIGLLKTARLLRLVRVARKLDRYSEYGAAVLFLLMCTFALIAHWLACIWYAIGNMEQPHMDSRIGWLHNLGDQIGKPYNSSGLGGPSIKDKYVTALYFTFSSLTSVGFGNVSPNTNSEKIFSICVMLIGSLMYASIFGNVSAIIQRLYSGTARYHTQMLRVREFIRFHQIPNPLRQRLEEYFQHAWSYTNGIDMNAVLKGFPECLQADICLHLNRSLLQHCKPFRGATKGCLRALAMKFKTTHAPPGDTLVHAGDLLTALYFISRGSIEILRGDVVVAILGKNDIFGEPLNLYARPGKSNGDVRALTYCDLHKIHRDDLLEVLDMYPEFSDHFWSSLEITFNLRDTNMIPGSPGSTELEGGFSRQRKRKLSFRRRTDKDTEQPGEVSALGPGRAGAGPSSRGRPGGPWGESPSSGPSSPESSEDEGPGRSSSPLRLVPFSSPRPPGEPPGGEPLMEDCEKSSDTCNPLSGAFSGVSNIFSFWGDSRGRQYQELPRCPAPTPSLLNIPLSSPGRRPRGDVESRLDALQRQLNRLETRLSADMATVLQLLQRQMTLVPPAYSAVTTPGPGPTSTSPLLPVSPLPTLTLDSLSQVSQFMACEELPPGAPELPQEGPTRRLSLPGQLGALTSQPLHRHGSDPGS
CYP2D6, sequence (P10635 whole entry): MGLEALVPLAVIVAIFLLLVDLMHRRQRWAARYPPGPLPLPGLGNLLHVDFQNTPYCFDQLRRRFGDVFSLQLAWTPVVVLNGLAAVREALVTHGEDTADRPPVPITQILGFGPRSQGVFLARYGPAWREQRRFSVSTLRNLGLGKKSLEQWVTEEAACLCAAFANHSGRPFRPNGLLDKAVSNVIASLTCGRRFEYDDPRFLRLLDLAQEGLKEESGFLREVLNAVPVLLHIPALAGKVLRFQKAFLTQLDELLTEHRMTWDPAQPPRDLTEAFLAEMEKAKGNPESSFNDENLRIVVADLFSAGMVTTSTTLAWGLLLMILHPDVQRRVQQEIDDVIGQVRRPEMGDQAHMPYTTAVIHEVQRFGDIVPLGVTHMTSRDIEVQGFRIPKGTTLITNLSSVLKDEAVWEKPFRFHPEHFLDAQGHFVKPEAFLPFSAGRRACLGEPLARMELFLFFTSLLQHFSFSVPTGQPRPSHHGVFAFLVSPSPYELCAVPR

Row | Compound | Ki ([1]; read-out: Ki) [µM] | Ki [2] [µM] | IC50 [3, 20] [µM] | inhibition [10] [%] | IC50 [3] | inhibition of growth at 10 µM [12] [%] | growth inhibition (GI) [5] | Activity_index [13] | inhibition of growth at 0.1 µM [16] [%] | growth inhibition (GI) [17] | Activity_index [18] | further results
1 | Nc1cc(NCc2ccc(-c3ccccc3)cc2)nc(N)n1 | 0.2 | 15.3 | 3.7 | – | – | – | – | – | – | – | – | inhibition of growth at 1 µM [4]: 49%; inhibition of growth at 10 µM ([5]; read-out: GI): > 80%; growth inhibition (GI) [6]: Active; Activity_index [7]: 2.3; GI50 [8]: 28.6 µM; CC50 [9]: < 25 µM
2 | Nc1cc(OCc2ccccc2)nc(N)n1 | 0.6 | > 100 | – | > 85 | Not Active | 36 | inactive | 1.9 | – | – | – | IC50 [2]: > 100 µM; Ratio Ki [11]: > 167; inhibition at 10 µM [14]: < 30%; inhibition at 10 µM [15]: < 30%; GI50 [8]: > 60 µM; CC50 [9]: > 60 µM
3 | Nc1cc(NCc2ccc(F)cc2)nc(N)n1 | 1.1 | > 100 | – | – | Not Active | 37 | inactive | 1.8 | – | – | – | inhibition at 10 µM [14]: > 50%; inhibition at 10 µM [15]: 30%
4 | 4-(4-Methoxybenzylamino)2,6-diaminopyrimidine | – | – | – | – | – | – | inactive | – | – | – | – | growth inhibition (GI) [12]: 41%; Activity index [13]: 2.2
5 | O=C1CCCCCNCc2ccc(cc2)-c2ccc(cc2)CNCCCCCC(=O)N(Cc2ccccc2)CCCCCCCCN1Cc1ccccc1 | 1.6 | 19.2 | 0.56 | > 85 | – | – | – | – | 41 | inactive | 1.2 | –
6 | Nc1nc(NCc2ccccc2)cc(NCc2ccccc2)n1 | – | > 100 | – | – | – | – | – | – | – | – | – | Ki [1]: Not Active; inhibition at 10 µM [14]: > 50%
7 | O=C1CCCCCNCc2ccc(cc2)CNCCCCCC(=O)N(Cc2ccccc2)CCCCCCCCN1Cc1ccccc1 | 1.7 | > 100 | 0.61 | > 85 | – | – | – | – | 43 | inactive | 1.4 | IC50 [2]: > 100 µM
8 | Nc1cc(NCc2ccccc2)nc(N)n1 | 3.4 | > 100 | – | – | Not Active | 24 | inactive | 1.3 | – | – | – | inhibition at 10 µM [14]: > 50%; inhibition at 10 µM [15]: 30%
9 | O=C1CCCCCNCc2ccc(cc2)Cc2ccc(cc2)CNCCCCCC(=O)N(Cc2ccccc2)CCCCCCCCN1Cc1ccccc1 | 2.7 | 14.8 | 0.58 | > 85 | – | – | – | – | 42 | inactive | 1.1 | –
10 | Oc1ccc(-c2ccc(-c3cc(O)cc(O)c3)c(-c3ccccc3)c2)cc1 | > 100 | 5.7 | – | > 85 | – | – | – | – | – | – | – | IC50 [1]: > 100 µM
11 | COc1ccc(COc2cc(N)nc(N)n2)cc1 | 0.8 | > 100 | – | – | Not Active | 42 | inactive | 2.2 | – | – | – | –
12 | COc1ccccc1CNCc1ccc(CNCCCCCCCCCCCCNCc2ccc(CNCc3ccccc3OC)cc2)cc1 | 0.2 | 37.2 | 0.27 | > 85 | – | – | – | – | 46 | inactive | 1.1 | Ratio Ki [11]: 186
13 | NCCCCCCN1CC[C@H]2COc3ccccc3[C@H]21 | 1.6 | > 100 | – | > 85 | Not Active | 51 | inactive | 1.3 | – | – | – | IC50 [2]: > 100 µM; Ratio Ki [11]: > 62.5
14 | CN(Cc1cnc2nc(N)nc(N)c2n1)c1ccc(C(=O)N[C@@H](CCC(=O)O)C(=O)O)cc1 [METHOTREXATE] | – | – | – | – | – | – | – | – | – | – | – | inhibition of growth at 4 µM [19]: 19%
15 | Cn1cnc2c(N)nc(CCc3ccccc3)nc21 | 4.9 | 12 | – | > 85 | Not Active | 56 | – | 1.7 | – | – | – | –
16 | Cl.Fc1ccc(N(CCNCCCc2ccccc2)c2ccc(F)cc2)cc1 | 2.2 | > 100 | 2.45 | > 85 | – | – | – | – | 46 | inactive | 1.1 | IC50 [2]: > 100 µM; Ratio Ki [11]: > 45
